Laboratory results published in ChEMBL document CHEMBL4041461, “Discovery of 6,7-dihydro-3H-pyrano[4,3-c]isoxazol-3-ones as a new class of pathogen specific anti-leptospiral agents” (Eur J Med Chem, 2017).
In brackets after ≈: the same amount, converted by molar mass. Activity calls are given as the source filed them. The rule behind the calls is not given here.

Experiments:
[1] = system: Leptospira interrogans serovar Autumnalis; experiment: Antibacterial activity against Leptospira interrogans serovar Autumnalis N2 at 62.5 ug/mL after 2 hrs by micro dilution assay; assay type: functional
Method in brief: (§1)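 Preliminary screen by broth microdilution against L. interrogans serovar Autumnalis strain N2, each compound at 500, 250, 125, 62.5 and 31.25 µg/mL. Growth at each concentration was scored as resistance (R) or inhibition (I), and the MIC was taken from these scores. Triplicates.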

[2] = system: Leptospira interrogans serovar Autumnalis; experiment: Antibacterial activity against Leptospira interrogans serovar Autumnalis N2 at 31.25 ug/mL after 2 hrs by micro dilution assay; assay type: functional; method in brief: as §1
[3] = system: Leptospira interrogans serovar Autumnalis; experiment: Antibacterial activity against Leptospira interrogans serovar Autumnalis N2 at 500 ug/mL after 2 hrs by micro dilution assay; assay type: functional; method in brief: as §1
[4] = system: Leptospira interrogans serovar Autumnalis; experiment: Antibacterial activity against Leptospira interrogans serovar Autumnalis N2 at 125 ug/mL after 2 hrs by micro dilution assay; assay type: functional; method in brief: as §1
[5] = system: Leptospira interrogans serovar Autumnalis; experiment: Antibacterial activity against Leptospira interrogans serovar Autumnalis N2 at 250 ug/mL after 2 hrs by micro dilution assay; assay type: functional; method in brief: as §1
[6] = Antibacterial activity against Leptospira interrogans serovar Hebdomadis after 2 hrs by micro dilution assay; assay type: functional
[7] = Antibacterial activity against Leptospira interrogans serovar Ballum Mus 127 after 2 hrs by micro dilution assay; assay type: functional; settings: Mus 127, 2 h
[8] = Antibacterial activity against Leptospira interrogans serovar Grippotyphosa Moskva V after 2 hrs by micro dilution assay; assay type: functional
[9] = Antibacterial activity against Leptospira interrogans serovar Autumnalis N2 after 2 hrs by micro dilution assay; assay type: functional; settings: N2, 2 h
[10] = Antibacterial activity against Leptospira interrogans serovar Australis Ballico after 2 hrs by micro dilution assay; assay type: functional
[11] = Antibacterial activity against Leptospira interrogans serovar Bataviae Swart after 2 hrs by micro dilution assay; assay type: functional
[12] = Antibacterial activity against Leptospira interrogans serovar Javanica Poi after 2 hrs by micro dilution assay; assay type: functional
[13] = Antibacterial activity against Leptospira interrogans serovar Hardjo Hardjoprajitno after 2 hrs by micro dilution assay; assay type: functional
[14] = Antibacterial activity against Leptospira interrogans serovar Pomona after 2 hrs by micro dilution assay; assay type: functional
[15] = Antibacterial activity against Leptospira interrogans serovar Canicola Hond Utrecht IV after 2 hrs by micro dilution assay; assay type: functional
[16] = Antibacterial activity against Leptospira interrogans serovar Pyrogenes Salinem after 2 hrs by micro dilution assay; assay type: functional
[17] = Antibacterial activity against Leptospira interrogans serovar Icterohaemorrhagiae RGA after 2 hrs by micro dilution assay; assay type: functional
[18] = (§2) Antibacterial activity against Leptospira interrogans serovar Semaranga after 2 hrs by micro dilution assay; assay type: functional
THP-1 = experiment: Induction of cell death in human THP1 cells at 0.5 mM after 12 hrs by propidium iodide staining based confocal laser scanning microscopic method; settings: thp-1, 12 h, 500 µM
Method in brief: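 THP-1 cells were treated for 12 h and then stained with propidium iodide. Apoptotic and necrotic cells were counted manually and expressed as a percentage. Untreated cells and tert-butylhydroperoxide served as controls. Data are mean ± SD of triplicates.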

Leptospira interrogans = experiment: as §2; assay type: functional

Question: With `COc1cc(OC)c2c(O)c3c(cc2c1)OC(C)(C)CC3=O` as the compound, how does the Activity [1] read?
Answer: Its Activity is “inactive”.

Question: What about the Activity [2] of the same compound?
Answer: The Activity was “inactive”.

Question: And the Activity [3]?
Answer: Its Activity is “inactive”.

Question: And the Activity [4]?
Answer: Its Activity is “inactive”.

Question: And the Activity [5]?
Answer: Its Activity is “inactive”.

Question: What does the source list for `CC1=C2C(=O)ON=C2CC(C)(C)O1`?
Answer: MIC [6]: 250 µg/mL (≈ 1380 µM); MIC [7]: 500 µg/mL (≈ 2760 µM); MIC [8]: 500 µg/mL (≈ 2760 µM); Activity [1]: inactive; Activity [2]: inactive; MIC [9]: 500 µg/mL (≈ 2760 µM); MIC [10]: 500 µg/mL (≈ 2760 µM); Activity [3]: Active; MIC [11]: 250 µg/mL (≈ 1380 µM); MIC [12]: 500 µg/mL (≈ 2760 µM); Activity [4]: inactive; MIC [13]: 500 µg/mL (≈ 2760 µM); Activity [5]: inactive; MIC [14]: 250 µg/mL (≈ 1380 µM); MIC [15]: 250 µg/mL (≈ 1380 µM); MIC [16]: 250 µg/mL (≈ 1380 µM); MIC [17]: 125 µg/mL (≈ 690 µM); MIC [18]: 500 µg/mL (≈ 2760 µM)

Question: For `CC1(C)CC(=O)c2c(cc3ccccc3c2O)O1`, which Activity [1] is on record?
Answer: Its Activity is “inactive”.

Question: What about the Activity [2] of the same compound?
Answer: Its Activity is “inactive”.

Question: And the Activity [3]?
Answer: Its Activity is “Active”.

Question: What about the Activity [4] of the same compound?
Answer: The Activity was “inactive”.

Question: What about the Activity [5] of the same compound?
Answer: The Activity was “inactive”.

Question: For `COc1cc(OC)cc(C2=C3C(=O)ON=C3CC(C)(C)O2)c1`, which Activity [1] is on record?
Answer: The Activity was “inactive”.

Question: What about the Activity [2] of the same compound?
Answer: The Activity was “inactive”.

Question: What about the Activity [3] of the same compound?
Answer: The Activity was “inactive”.

Question: And the Activity [4]?
Answer: Its Activity is “inactive”.

Question: And the Activity [5]?
Answer: Its Activity is “inactive”.

Question: Which Activity [1] does the source give for `CC1(C)CC2=NOC(=O)C2=C(c2ccco2)O1` here?
Answer: The Activity was “inactive”.

Question: And the Activity [2]?
Answer: The Activity was “inactive”.

Question: What about the Activity [3] of the same compound?
Answer: The Activity was “inactive”.

Question: What about the Activity [4] of the same compound?
Answer: The Activity was “inactive”.

Question: And the Activity [5]?
Answer: Its Activity is “inactive”.

Question: What does the source list for `CC1(C)CC2=NOC(=O)C2=C(c2ccccc2)O1`?
Answer: Activity [1]: inactive; Activity [2]: inactive; Activity [3]: inactive; Activity [4]: inactive; Activity [5]: inactive

Question: Which Activity (THP-1) does the source give for `CC(C)(C)OO` [TERT-BUTYL HYDROPEROXIDE] here?
Answer: The Activity was “Toxic”.

Question: Which Activity [1] does the source give for `CC1(C)CC(O)=C2C(=O)c3ccccc3C=C2O1` here?
Answer: The Activity was “inactive”.

Question: And the Activity [2]?
Answer: Its Activity is “inactive”.

Question: What about the Activity [3] of the same compound?
Answer: The Activity was “Active”.

Question: And the Activity [4]?
Answer: The Activity was “inactive”.

Question: And the Activity [5]?
Answer: The Activity was “Active”.

Question: What does the source list for `CC1(C)CC2=NOC(=O)C2=C(c2ccc(Cl)cc2)O1`?
Answer: MIC [6]: 250 µg/mL (≈ 900 µM); MIC [7]: 250 µg/mL (≈ 900 µM); MIC [8]: 250 µg/mL (≈ 900 µM); Activity [1]: inactive; Activity [2]: inactive; MIC [9]: 250 µg/mL (≈ 900 µM); MIC [10]: 125 µg/mL (≈ 450 µM); Activity [3]: Active; MIC [11]: 250 µg/mL (≈ 900 µM); MIC [12]: 250 µg/mL (≈ 900 µM); Activity [4]: inactive; MIC [13]: 250 µg/mL (≈ 900 µM); Activity [5]: Active; MIC [14]: 250 µg/mL (≈ 900 µM); MIC [15]: 125 µg/mL (≈ 450 µM); MIC [16]: 250 µg/mL (≈ 900 µM); MIC [17]: 250 µg/mL (≈ 900 µM); MIC (Leptospira interrogans): inactive
